This is one part of a sample in which hits are shown more often than they occur.
T cruzi growth – inhibitors of T. cruzi proliferation. T. cruzi beta-gal in NIH3T3, GalScreen luminescence, 90 h. inhibition, % at 8.34 µM. hit rate 5.9% among 77,000. AID 624255;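 active means mean inhibition above about 93%, with at least 55% of replicates each passing it, limit read from the data, passing the limit was not always enough; inconclusive means only one of those two conditions holds; inactive means neither condition holds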
IDH1 R132H inh – IDH1 R132H (human) inhibition; O75874; IDH1 R132H reductase, diaphorase/resazurin fluorescence, 60 min; inhibition, % at 10 µM; hit rate 0.18% among 70,000; in the data active means inhibition above about 34%; inconclusive means no clear call, values can overlap the other calls; inactive means below about 11%
KDM4C inh – KDM4C (human) demethylase inhibition; Q9H3R0; AID 720574; GST-KDM4C 2-372, H3K9me3 peptide, LANCE TR-FRET; hit rate 0.15% among 96,000; inhibition, % at 12.5 µM;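 active means mean replicate inhibition above about 25%, with at least 55% of replicates also reaching it, limit read from the data, passing the limit was not always enough; inconclusive means only one of those two conditions met; inactive means neither condition met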
Target sequence (Q9H3R0 2-372 limits assumed): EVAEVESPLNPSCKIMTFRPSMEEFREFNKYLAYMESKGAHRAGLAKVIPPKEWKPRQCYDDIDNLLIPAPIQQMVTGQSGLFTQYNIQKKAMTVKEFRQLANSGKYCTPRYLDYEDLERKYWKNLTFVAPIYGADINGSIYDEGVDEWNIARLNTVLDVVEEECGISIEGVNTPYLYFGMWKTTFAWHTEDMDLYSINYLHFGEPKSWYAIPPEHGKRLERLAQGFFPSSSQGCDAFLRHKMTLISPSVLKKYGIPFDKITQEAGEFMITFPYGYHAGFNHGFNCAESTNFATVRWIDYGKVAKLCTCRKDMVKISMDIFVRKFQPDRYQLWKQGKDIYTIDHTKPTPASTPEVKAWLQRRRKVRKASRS
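Assay system: GST-GASC-1 enzyme fragment 2-372 | Amount: 10 nM enzyme | Medium: HEPES buffer, pH 7.5, plus ascorbate | Reagent: H3K9me3 peptide substrate, Fe(II), 2-oxoglutarate | Doses: Single-point compound screen | Incubation: 30 min demethylation and 1 h detection at room temperature | Measured by: LANCE TR-FRET, excitation 340 nm, emissions 618 and 671 nm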
Large screens that a line does not name were inactive; ! = repeats disagree.

NNC(=O)Cc1csc(-c2cccc(-n3cccc3)c2)n1	none (no result: T cruzi growth, KDM4C inh)
CC(C)C#Cc1ccc([C@H]2[C@H](CO)N3CCCCN(CC4CC4)C[C@@H]23)cc1	none (no result: IDH1 R132H inh)
COc1cccc(S(=O)(=O)N[C@H]2CC[C@@H](CCNC(=O)Cc3ccncc3)O[C@@H]2CO)c1	none
CN(C)c1ccc(NC(=O)CSc2nc3ccccc3c(=O)n2-c2ccc(Cl)cc2)cc1	none (no result: T cruzi growth, KDM4C inh)
COc1ccc(NC(=O)N(C)C[C@@H]2OCCCC[C@H](C)Oc3ccc(NC(=O)Nc4ccc(C(F)(F)F)cc4)cc3C(=O)N([C@@H](C)CO)C[C@@H]2C)cc1	T cruzi growth 120.0
O=S(=O)(N[C@H]1CC[C@H](CCn2cc(Cc3ccccc3)nn2)O[C@H]1CO)c1ccccc1F	KDM4C inh 34.1
Cc1cc(Br)c2c(c1)C(O)(CC(=O)c1ccco1)C(=O)N2C (stereo not given)	none (no result: T cruzi growth, KDM4C inh)
O=S(=O)(N[C@H]1CC[C@@H](CCn2cc(C3(O)CCCC3)nn2)O[C@@H]1CO)c1ccc(F)cc1	KDM4C inh 35.9
CN(C)c1ccc2c(c1)[C@@H]1C[C@H](CC(=O)NCc3ccccc3)O[C@@H](CO)[C@@H]1O2	KDM4C inh 46.7
COc1ccc(-c2nnc3c4ccccc4c(C)nn23)cc1S(=O)(=O)N1CCN(C)CC1	none (no result: T cruzi growth, KDM4C inh)
Cn1c(SCC(=O)Nc2cc(Cl)cc(Cl)c2)nnc1-c1ccc(Cl)cc1	none (no result: T cruzi growth, KDM4C inh)
Cc1ccc(S(=O)(=O)N(C)C[C@H]2OCCCC[C@@H](C)Oc3ccc(NC(=O)Nc4ccc5c(c4)OCO5)cc3C(=O)N([C@H](C)CO)C[C@@H]2C)cc1	none (no result: T cruzi growth, IDH1 R132H inh)
COc1cc(OC)c(NC(=O)CCCN2C(=O)c3ccccc3C2=O)cc1Cl	none (no result: T cruzi growth, KDM4C inh)
COc1cc(NC(=O)COc2ccc(Cl)cc2)c(C(=O)O)cc1OC	none (no result: T cruzi growth, KDM4C inh)
C[C@H](CO)N1C[C@H](C)[C@@H](CN(C)C)Oc2cc(C#Cc3ccc(F)cc3)ccc2S1(=O)=O	none
COc1ccc(CN(C)C[C@@H]2Oc3ccc(NC(=O)Nc4ccccc4)cc3C(=O)N([C@H](C)CO)C[C@@H]2C)cc1	none
CC(C)(Oc1ccc(Cl)cc1)C(=O)Nc1cc(-c2nc3ncccc3o2)ccc1Cl	none (no result: T cruzi growth, KDM4C inh)
Cc1cc(C)cc(NC(=O)CSc2nc3ccccc3s2)c1	none (no result: T cruzi growth, KDM4C inh)
COc1ccc(CN(C)C[C@@H]2OCCCC[C@@H](C)Oc3ccc(NC(=O)NC(C)C)cc3C(=O)N([C@H](C)CO)C[C@H]2C)cc1	IDH1 R132H inh 67.7, KDM4C inh inconclusive
C[C@@H]1CN([C@@H](C)CO)C(=O)c2cc(NC(=O)Nc3ccc4c(c3)OCO4)ccc2O[C@@H](C)CCCCO[C@@H]1CN(C)S(=O)(=O)c1ccc(Cl)cc1	none (no result: IDH1 R132H inh)
N#Cc1ccccc1CSc1nnc(-c2ccccc2)n1-c1ccccc1	none (no result: T cruzi growth, KDM4C inh)
Cc1ccc2oc(-c3cccc(NC(=O)COc4ccc5ccccc5c4)c3)nc2c1	none (no result: T cruzi growth, KDM4C inh)
O=c1[nH]c(CSc2nnc(-c3cccnc3)n2-c2ccccc2)nc2ccccc12	none (no result: T cruzi growth, KDM4C inh)
CC(C)C#Cc1ccc2c(c1)O[C@H](CN(C)Cc1ccncc1)[C@H](C)CN([C@@H](C)CO)S2(=O)=O	T cruzi growth 104.8
CN1c2ccc(-c3ccccc3F)cc2[C@@H]2[C@@H](CCN2C(=O)c2cccc(F)c2)[C@@H]1CO	none (no result: IDH1 R132H inh)
C[C@@H]1CN([C@@H](C)CO)S(=O)(=O)c2ccc(C3=CCCCC3)cc2O[C@H]1CN(C)C(=O)Cc1cccnc1	IDH1 R132H inh 45.1
CO[C@H]1CN(C)C(=O)c2cc(NC(C)=O)ccc2OC[C@@H](C)N(C(=O)CC2CC2)C[C@H]1C	IDH1 R132H inh 84.7, KDM4C inh 37.9
CC(=O)c1ccc(NC(=O)C(C)N2C(=O)C3C4C=CC(C5CC45)C3C2=O)cc1 (stereo not given)	none (no result: T cruzi growth, KDM4C inh)
C[C@H](O)C#Cc1ccc([C@@H]2[C@@H](CO)N3CCCCN(C(=O)Nc4ccccc4)C[C@@H]23)cc1	none (no result: IDH1 R132H inh)
C[C@@H]1CN([C@H](C)CO)S(=O)(=O)c2ccc(Br)cc2O[C@H]1CN(C)Cc1ccncc1	IDH1 R132H inh 42.0
CS(=O)(=O)N(CC(=O)Nc1cc(Cl)ccc1Cl)c1ccc(I)cc1	none (no result: T cruzi growth, KDM4C inh)
CS(=O)(=O)N1CCCCN2[C@H](CO)[C@@H](c3ccc(C#Cc4ccccn4)cc3)[C@@H]2C1	none (no result: IDH1 R132H inh)
C[C@@H]1CCCCO[C@H](CN(C)Cc2ccc3c(c2)OCO3)[C@H](C)CN([C@@H](C)CO)C(=O)c2cc(N(C)C)ccc2O1	none (no result: KDM4C inh)
C[C@H](CO)N1C[C@H](C)[C@H](CN(C)Cc2ccc(F)cc2)Oc2cc(C#CCN(C)C)ccc2S1(=O)=O	KDM4C inh 41.9
C[C@@H]1CCCCO[C@@H](CN(C)S(=O)(=O)c2ccc(F)cc2)[C@H](C)CN([C@H](C)CO)C(=O)c2cc(NS(=O)(=O)c3ccc(Cl)cc3)ccc2O1	none (no result: IDH1 R132H inh)
C[C@H](CO)N1C[C@H](C)[C@H](CN(C)C(=O)C2CCCCC2)OCCCC[C@H](C)Oc2ccc(NS(=O)(=O)c3ccc(Cl)cc3)cc2C1=O	none (no result: IDH1 R132H inh)
Cc1ccccc1S(=O)(=O)N1CCCCN2[C@@H](CO)[C@H](c3ccc(C#CCN(C)C)cc3)[C@@H]2C1	none (no result: IDH1 R132H inh)
COC(=O)C[C@H]1CC[C@@H]2[C@@H](COc3ccc(NC(=O)Nc4cccc(Cl)c4)cc3C(=O)N2C)O1	none (no result: IDH1 R132H inh)
N#CC1c2ccc(Br)cc2C=CC1c1ccccc1 (stereo not given)	none (no result: T cruzi growth, KDM4C inh)
CO[C@H]1CN(C)C(=O)c2cc(NS(C)(=O)=O)ccc2OC[C@H](C)N(C(=O)CC2CC2)C[C@H]1C	IDH1 R132H inh 44.5
C[C@@H]1CCCCO[C@H](CN(C)S(=O)(=O)c2ccc(F)cc2)[C@H](C)CN([C@@H](C)CO)C(=O)c2cc(NS(=O)(=O)c3ccc(Cl)cc3)ccc2O1	none (no result: IDH1 R132H inh)
C[C@@H]1CCCCO[C@@H](CN(C)Cc2ccc3c(c2)OCO3)[C@H](C)CN([C@@H](C)CO)C(=O)c2cc(N(C)C)ccc2O1	T cruzi growth 102.0! (no result: IDH1 R132H inh, KDM4C inh)
Cc1noc(C)c1S(=O)(=O)N(C)C[C@H]1OCCCC[C@@H](C)Oc2ccc(NC(=O)Nc3ccc(C(F)(F)F)cc3)cc2C(=O)N([C@@H](C)CO)C[C@H]1C	T cruzi growth 96.9 (no result: IDH1 R132H inh)
O=C(COc1ccc(Cl)cc1Cl)Nc1ccc(Br)cc1C(=O)O	none (no result: T cruzi growth, KDM4C inh)
C[C@@H]1CN([C@@H](C)CO)C(=O)c2cc(NC(=O)Nc3ccc(C(F)(F)F)cc3)ccc2O[C@@H](C)CCCCO[C@@H]1CN(C)CC1CCCCC1	T cruzi growth 99.8
COC(=O)c1cc(C)cc(O)c1C(=O)c1c(O)cccc1O	none (no result: T cruzi growth, KDM4C inh)
C[C@@H]1CCCCO[C@@H](CN(C)C(=O)Nc2ccc(F)cc2)[C@H](C)CN([C@H](C)CO)C(=O)c2cc(NC(=O)Nc3ccccc3)ccc2O1	T cruzi growth 112.4 (no result: IDH1 R132H inh)
CC(C)C#Cc1ccc([C@@H]2[C@H](CO)N3CCCCN(C(=O)Nc4ccccc4)C[C@@H]23)cc1	none (no result: IDH1 R132H inh)
C[C@@H]1CCCCO[C@@H](CN(C)C(=O)Nc2cccc3ccccc23)[C@H](C)CN([C@H](C)CO)C(=O)c2cc(NC(=O)Nc3ccc(C(F)(F)F)cc3)ccc2O1	T cruzi growth 109.4 (no result: IDH1 R132H inh)
Cc1nnc(SCC(=O)Nc2cccc3ccccc23)s1	none (no result: T cruzi growth, KDM4C inh)
Cc1ccc(S(=O)(=O)NCC[C@@H]2CC[C@H](NC(=O)CC3CC3)[C@@H](CO)O2)cc1	KDM4C inh 38.6
